Assay results published in ChEMBL document CHEMBL1649531, “In vitro activity of garenoxacin against Streptococcus pneumoniae mutants with characterized resistance mechanisms” (2009).
In brackets after ≈: the same amount, converted by molar mass.

Key:
Type in all cases: functional
Streptococcus pneumoniae [1] = experiment: Antibacterial activity against Streptococcus pneumoniae S003 harboring wild-type parC and gyrA Ser81Phe mutant genes assessed as mutation prevention concentration after 48 hrs
Outline: (§1)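 A 200 μl culture at 10 log10 CFU/ml was spread on Mueller-Hinton II agar with 5% sheep blood containing drug at a range of concentrations, then incubated at 37°C in 5% CO2. MPC was taken as the lowest concentration preventing colony formation after 48 h. Determinations were done in duplicate.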

Streptococcus pneumoniae [2] = experiment: Antibacterial activity against Streptococcus pneumoniae S002 harboring parC Ser79Phe mutant and wild-type gyrA genes assessed as mutation prevention concentration after 48 hrs; outline: as §1
Streptococcus pneumoniae [3] = experiment: Antibacterial activity against Streptococcus pneumoniae W002 harboring wild-type parC and gyrA genes
Streptococcus pneumoniae [4] = experiment: Antibacterial activity against Streptococcus pneumoniae D001 harboring parC Ser79Phe and gyrA Gly85Lys mutant genes
Streptococcus pneumoniae [5] = experiment: Antibacterial activity against Streptococcus pneumoniae S001 harboring parC Asp83Asn mutant and wild-type gyrA genes assessed as mutation prevention concentration after 48 hrs; outline: as §1
Streptococcus pneumoniae [6] = experiment: Antibacterial activity against Streptococcus pneumoniae D002 harboring parC Ser79Phe and gyrA Ser81Phe mutant genes assessed as mutation prevention concentration after 48 hrs; outline: as §1
Streptococcus pneumoniae [7] = experiment: Antibacterial activity against Streptococcus pneumoniae D001 harboring parC Ser79Phe and gyrA Gly85Lys mutant genes assessed as mutation prevention concentration after 48 hrs; outline: as §1
Streptococcus pneumoniae [8] = experiment: Antibacterial activity against Streptococcus pneumoniae W002 harboring wild-type parC and gyrA genes assessed as mutation prevention concentration after 48 hrs; outline: as §1
Streptococcus pneumoniae [9] = experiment: Antibacterial activity against Streptococcus pneumoniae S004 harboring wild-type parC and gyrA Gly85Asn mutant genes assessed as mutation prevention concentration after 48 hrs; outline: as §1
Streptococcus pneumoniae [10] = experiment: Antibacterial activity against Streptococcus pneumoniae D002 harboring parC Ser79Phe and gyrA Ser81Phe mutant genes
Streptococcus pneumoniae [11] = experiment: Antibacterial activity against Streptococcus pneumoniae W001 harboring wild-type parC and gyrA genes assessed as mutation prevention concentration after 48 hrs; outline: as §1
Streptococcus pneumoniae [12] = experiment: Antibacterial activity against Streptococcus pneumoniae W001 harboring wild-type parC and gyrA genes
Streptococcus pneumoniae [13] = experiment: Antibacterial activity against Streptococcus pneumoniae S001 harboring parC Asp83Asn mutant and wild-type gyrA genes
Streptococcus pneumoniae [14] = experiment: Antibacterial activity against Streptococcus pneumoniae S003 harboring wild-type parC and gyrA Ser81Phe mutant genes
Streptococcus pneumoniae [15] = experiment: Antibacterial activity against Streptococcus pneumoniae S002 harboring parC Ser79Phe mutant and wild-type gyrA genes
Streptococcus pneumoniae [16] = experiment: Antibacterial activity against Streptococcus pneumoniae S004 harboring wild-type parC and gyrA Gly85Asn mutant genes
Streptococcus pneumoniae [17] = experiment: Antibacterial activity against Streptococcus pneumoniae W001 assessed as resistant isolates with ParC79 mutation in quinolone resistance-determining regions
Outline: (§2)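 Up to eight colonies per plate were grown individually, and genomic DNA was screened for ParC Ser79/Asp83 and GyrA Ser81/Gly85 changes by PCR-melting curve analysis with labelled hybridization probes. Sequences were confirmed by direct sequencing.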

Streptococcus pneumoniae [18] = experiment: Antibacterial activity against Streptococcus pneumoniae S002 assessed as resistant isolates with GyrA85 mutation in quinolone resistance-determining regions; outline: as §2
Streptococcus pneumoniae [19] = experiment: Antibacterial activity against Streptococcus pneumoniae S003 assessed as resistant isolates with ParC79 mutation in quinolone resistance-determining regions; outline: as §2
Streptococcus pneumoniae [20] = experiment: Antibacterial activity against Streptococcus pneumoniae W002 assessed as resistant isolates with GyrA85 mutation in quinolone resistance-determining regions; outline: as §2
Streptococcus pneumoniae [21] = experiment: Antibacterial activity against Streptococcus pneumoniae W002 assessed as resistant isolates with ParC83 mutation in quinolone resistance-determining regions; outline: as §2
Streptococcus pneumoniae [22] = experiment: Antibacterial activity against Streptococcus pneumoniae D002 assessed as resistant isolates with GyrA85 mutation in quinolone resistance-determining regions; outline: as §2
Streptococcus pneumoniae [23] = experiment: Antibacterial activity against Streptococcus pneumoniae W001
Streptococcus pneumoniae [24] = experiment: Antibacterial activity against Streptococcus pneumoniae S004 assessed as resistant isolates with GyrA85 mutation in quinolone resistance-determining regions; outline: as §2
Streptococcus pneumoniae [25] = experiment: Antibacterial activity against Streptococcus pneumoniae S001
Streptococcus pneumoniae [26] = experiment: Antibacterial activity against Streptococcus pneumoniae D001
Streptococcus pneumoniae [27] = experiment: Antibacterial activity against Streptococcus pneumoniae W001 assessed as resistant isolates with GyrA85 mutation in quinolone resistance-determining regions; outline: as §2
Streptococcus pneumoniae [28] = experiment: Antibacterial activity against Streptococcus pneumoniae S001 assessed as resistant isolates with ParC79 mutation in quinolone resistance-determining regions; outline: as §2
Streptococcus pneumoniae [29] = experiment: Antibacterial activity against Streptococcus pneumoniae W002 assessed as resistant isolates with ParC79 mutation in quinolone resistance-determining regions; outline: as §2
Streptococcus pneumoniae [30] = experiment: Antibacterial activity against Streptococcus pneumoniae S002 assessed as resistant isolates with ParC83 mutation in quinolone resistance-determining regions; outline: as §2
Streptococcus pneumoniae [31] = experiment: Antibacterial activity against Streptococcus pneumoniae S001 assessed as resistant isolates with GyrA85 mutation in quinolone resistance-determining regions; outline: as §2
Streptococcus pneumoniae [32] = experiment: Antibacterial activity against Streptococcus pneumoniae W001 assessed as resistant isolates with GyrA81 mutation in quinolone resistance-determining regions; outline: as §2
Streptococcus pneumoniae [33] = experiment: Antibacterial activity against Streptococcus pneumoniae S003 assessed as resistant isolates with GyrA85 mutation in quinolone resistance-determining regions; outline: as §2
Streptococcus pneumoniae [34] = experiment: Antibacterial activity against Streptococcus pneumoniae S004 assessed as resistant isolates with ParC79 mutation in quinolone resistance-determining regions; outline: as §2
Streptococcus pneumoniae [35] = experiment: Antibacterial activity against Streptococcus pneumoniae W002
Streptococcus pneumoniae [36] = experiment: Antibacterial activity against Streptococcus pneumoniae S001 assessed as resistant isolates with GyrA81 mutation in quinolone resistance-determining regions; outline: as §2
Streptococcus pneumoniae [37] = experiment: Antibacterial activity against Streptococcus pneumoniae S004 assessed as resistant isolates with ParC83 mutation in quinolone resistance-determining regions; outline: as §2
Streptococcus pneumoniae [38] = experiment: Antibacterial activity against Streptococcus pneumoniae S002 assessed as resistant isolates with GyrA81 mutation in quinolone resistance-determining regions; outline: as §2
Streptococcus pneumoniae [39] = experiment: Antibacterial activity against Streptococcus pneumoniae D001 assessed as resistant isolates with GyrA81 mutation in quinolone resistance-determining regions; outline: as §2
Streptococcus pneumoniae [40] = experiment: Antibacterial activity against Streptococcus pneumoniae S002
Streptococcus pneumoniae [41] = experiment: Antibacterial activity against Streptococcus pneumoniae W001 assessed as resistant isolates with ParC83 mutation in quinolone resistance-determining regions; outline: as §2
Streptococcus pneumoniae [42] = experiment: Antibacterial activity against Streptococcus pneumoniae D002
Streptococcus pneumoniae [43] = experiment: Antibacterial activity against Streptococcus pneumoniae S004
Streptococcus pneumoniae [44] = experiment: Antibacterial activity against Streptococcus pneumoniae W002 assessed as resistant isolates with GyrA81 mutation in quinolone resistance-determining regions; outline: as §2
Streptococcus pneumoniae [45] = experiment: Antibacterial activity against Streptococcus pneumoniae S003 assessed as resistant isolates with ParC83 mutation in quinolone resistance-determining regions; outline: as §2
Streptococcus pneumoniae [46] = experiment: Antibacterial activity against Streptococcus pneumoniae D002 assessed as resistant isolates with ParC83 mutation in quinolone resistance-determining regions; outline: as §2
Streptococcus pneumoniae [47] = experiment: Antibacterial activity against Streptococcus pneumoniae S003

O=C(O)c1cn(C2CC2)c2cc(N3CCNCC3)c(F)cc2c1=O [CIPROFLOXACIN]
Activity (Streptococcus pneumoniae [1]): 64 µg/mL | Activity (Streptococcus pneumoniae [2]): 128 µg/mL | MIC (Streptococcus pneumoniae [3]): 0.25 µg/mL (≈ 0.754 µM) | MIC (Streptococcus pneumoniae [4]): 32 µg/mL (≈ 96.6 µM) | Activity (Streptococcus pneumoniae [5]): 128 µg/mL | Activity (Streptococcus pneumoniae [6]): 256 µg/mL | Activity (Streptococcus pneumoniae [7]): 256 µg/mL | Activity (Streptococcus pneumoniae [8]): 8 µg/mL | Activity (Streptococcus pneumoniae [9]): 64 µg/mL | MIC (Streptococcus pneumoniae [10]): 8 µg/mL (≈ 24.1 µM) | Activity (Streptococcus pneumoniae [11]): 8 µg/mL

COc1c(N2CCNC(C)C2)c(F)cc2c(=O)c(C(=O)O)cn(C3CC3)c12 (centres undefined) [GATIFLOXACIN]
Activity (Streptococcus pneumoniae [1]): 8 µg/mL | MIC (Streptococcus pneumoniae [12]): 0.12 µg/mL (≈ 0.32 µM) | Activity (Streptococcus pneumoniae [2]): 4 µg/mL | MIC (Streptococcus pneumoniae [13]): 0.25 µg/mL (≈ 0.666 µM) | MIC (Streptococcus pneumoniae [3]): 0.12 µg/mL (≈ 0.32 µM) | MIC (Streptococcus pneumoniae [4]): 4 µg/mL (≈ 10.7 µM) | Activity (Streptococcus pneumoniae [5]): 4 µg/mL | MIC (Streptococcus pneumoniae [14]): 0.12 µg/mL (≈ 0.32 µM) | Activity (Streptococcus pneumoniae [6]): 16 µg/mL | Activity (Streptococcus pneumoniae [7]): 16 µg/mL | Activity (Streptococcus pneumoniae [8]): 0.5 µg/mL | MIC (Streptococcus pneumoniae [15]): 0.12 µg/mL (≈ 0.32 µM) | Activity (Streptococcus pneumoniae [9]): 8 µg/mL | MIC (Streptococcus pneumoniae [10]): 8 µg/mL (≈ 21.3 µM) | Activity (Streptococcus pneumoniae [11]): 0.5 µg/mL | MIC (Streptococcus pneumoniae [16]): 0.25 µg/mL (≈ 0.666 µM)

COc1c(N2C[C@@H]3CCCN[C@@H]3C2)c(F)cc2c(=O)c(C(=O)O)cn(C3CC3)c12 [MOXIFLOXACIN]
Activity (Streptococcus pneumoniae [1]): 4 µg/mL | MIC (Streptococcus pneumoniae [12]): 0.06 µg/mL (≈ 0.149 µM) | MIC (Streptococcus pneumoniae [3]): 0.06 µg/mL (≈ 0.149 µM) | MIC (Streptococcus pneumoniae [4]): 4 µg/mL (≈ 9.96 µM) | MIC (Streptococcus pneumoniae [14]): 0.06 µg/mL (≈ 0.149 µM) | Activity (Streptococcus pneumoniae [6]): 16 µg/mL | Activity (Streptococcus pneumoniae [7]): 16 µg/mL | Activity (Streptococcus pneumoniae [8]): 0.5 µg/mL | Activity (Streptococcus pneumoniae [9]): 4 µg/mL | MIC (Streptococcus pneumoniae [10]): 4 µg/mL (≈ 9.96 µM) | Activity (Streptococcus pneumoniae [11]): 0.5 µg/mL | MIC (Streptococcus pneumoniae [16]): 0.12 µg/mL (≈ 0.299 µM)

C[C@H]1COc2c(N3CCN(C)CC3)c(F)cc3c(=O)c(C(=O)O)cn1c23.C[C@H]1COc2c(N3CCN(C)CC3)c(F)cc3c(=O)c(C(=O)O)cn1c23.O [LEVOFLOXACIN]
Activity (Streptococcus pneumoniae [1]): 32 µg/mL | Activity (Streptococcus pneumoniae [2]): 16 µg/mL | Activity (Streptococcus pneumoniae [5]): 16 µg/mL | Activity (Streptococcus pneumoniae [6]): 128 µg/mL | Activity (Streptococcus pneumoniae [7]): 128 µg/mL | Activity (Streptococcus pneumoniae [8]): 2 µg/mL | Activity (Streptococcus pneumoniae [9]): 32 µg/mL | Activity (Streptococcus pneumoniae [11]): 2 µg/mL

C[C@H]1NCc2cc(-c3ccc4c(=O)c(C(=O)O)cn(C5CC5)c4c3OC(F)F)ccc21 [GARENOXACIN]
Activity (Streptococcus pneumoniae [1]): 2 µg/mL | Activity (Streptococcus pneumoniae [17]): 0% | Activity (Streptococcus pneumoniae [18]): 9% | Activity (Streptococcus pneumoniae [19]): 65% | Activity (Streptococcus pneumoniae [20]): 0% | MIC (Streptococcus pneumoniae [12]): 0.015 µg/mL (≈ 0.0352 µM) | Activity (Streptococcus pneumoniae [21]): 0% | Activity (Streptococcus pneumoniae [2]): 1 µg/mL | Activity (Streptococcus pneumoniae [22]): 50% | MIC (Streptococcus pneumoniae [13]): 0.03 µg/mL (≈ 0.0704 µM) | MIC (Streptococcus pneumoniae [3]): 0.015 µg/mL (≈ 0.0352 µM) | MIC (Streptococcus pneumoniae [23]): 0.015 µg/mL (≈ 0.0352 µM) | Activity (Streptococcus pneumoniae [24]): 0% | MIC (Streptococcus pneumoniae [4]): 0.25 µg/mL (≈ 0.586 µM) | MIC (Streptococcus pneumoniae [25]): 0.03 µg/mL (≈ 0.0704 µM) | Activity (Streptococcus pneumoniae [5]): 1 µg/mL | MIC (Streptococcus pneumoniae [14]): 0.06 µg/mL (≈ 0.141 µM) | MIC (Streptococcus pneumoniae [26]): 0.25 µg/mL (≈ 0.586 µM) | Activity (Streptococcus pneumoniae [6]): 4 µg/mL | Activity (Streptococcus pneumoniae [27]): 12% | Activity (Streptococcus pneumoniae [7]): 4 µg/mL | Activity (Streptococcus pneumoniae [28]): 0% | Activity (Streptococcus pneumoniae [8]): 0.12 µg/mL | Activity (Streptococcus pneumoniae [29]): 0% | Activity (Streptococcus pneumoniae [30]): 0% | Activity (Streptococcus pneumoniae [31]): 0% | Activity (Streptococcus pneumoniae [32]): 50% | Activity (Streptococcus pneumoniae [33]): 0% | MIC (Streptococcus pneumoniae [15]): 0.06 µg/mL (≈ 0.141 µM) | Activity (Streptococcus pneumoniae [34]): 56% | Activity (Streptococcus pneumoniae [9]): 2 µg/mL | MIC (Streptococcus pneumoniae [10]): 0.5 µg/mL (≈ 1.17 µM) | MIC (Streptococcus pneumoniae [35]): 0.015 µg/mL (≈ 0.0352 µM) | Activity (Streptococcus pneumoniae [36]): 77% | Activity (Streptococcus pneumoniae [37]): 0% | Activity (Streptococcus pneumoniae [11]): 0.12 µg/mL | Activity (Streptococcus pneumoniae [38]): 48% | Activity (Streptococcus pneumoniae [39]): 70% | MIC (Streptococcus pneumoniae [40]): 0.06 µg/mL (≈ 0.141 µM) | Activity (Streptococcus pneumoniae [41]): 0% | MIC (Streptococcus pneumoniae [42]): 0.5 µg/mL (≈ 1.17 µM) | MIC (Streptococcus pneumoniae [43]): 0.06 µg/mL (≈ 0.141 µM) | Activity (Streptococcus pneumoniae [44]): 67% | Activity (Streptococcus pneumoniae [45]): 0% | Activity (Streptococcus pneumoniae [46]): 21% | MIC (Streptococcus pneumoniae [47]): 0.06 µg/mL (≈ 0.141 µM) | MIC (Streptococcus pneumoniae [16]): 0.06 µg/mL (≈ 0.141 µM)
